Legend:
[1] = biological target: Leukocyte tyrosine kinase receptor (Homo sapiens) (UniProt P29376); assay: Inhibition of LTK at 1 uM
Procedure, shortened: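 Single-concentration screen on the Ambit KINOMEscan platform, run against a panel of 250–400 kinases. Per-kinase inhibition was also summarized as S(90), the fraction of kinases inhibited by more than 90%.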

[2] = biological target: T1, MAP kinase-activated protein kinase 5 (Homo sapiens) (UniProt Q8IW41); assay: Inhibition of MAPKAPK5 at 1 uM
T1 sequence (whole entry): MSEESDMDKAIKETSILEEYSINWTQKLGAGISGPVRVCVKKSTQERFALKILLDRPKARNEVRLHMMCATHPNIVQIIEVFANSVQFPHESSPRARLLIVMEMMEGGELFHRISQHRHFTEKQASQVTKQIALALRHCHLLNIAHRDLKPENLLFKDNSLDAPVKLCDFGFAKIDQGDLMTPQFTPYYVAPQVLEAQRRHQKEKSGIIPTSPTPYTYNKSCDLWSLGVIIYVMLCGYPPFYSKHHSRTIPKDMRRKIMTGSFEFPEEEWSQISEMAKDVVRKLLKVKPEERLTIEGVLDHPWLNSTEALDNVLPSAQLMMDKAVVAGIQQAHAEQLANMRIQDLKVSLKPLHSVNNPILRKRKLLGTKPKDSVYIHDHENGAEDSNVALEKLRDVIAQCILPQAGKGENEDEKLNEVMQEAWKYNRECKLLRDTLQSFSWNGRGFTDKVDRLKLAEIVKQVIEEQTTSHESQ

[3] = biological target: T2, Serine/threonine-protein kinase ULK1 (Homo sapiens) (UniProt O75385); assay: Inhibition of ULK1 at 1 uM
T2 sequence (whole entry): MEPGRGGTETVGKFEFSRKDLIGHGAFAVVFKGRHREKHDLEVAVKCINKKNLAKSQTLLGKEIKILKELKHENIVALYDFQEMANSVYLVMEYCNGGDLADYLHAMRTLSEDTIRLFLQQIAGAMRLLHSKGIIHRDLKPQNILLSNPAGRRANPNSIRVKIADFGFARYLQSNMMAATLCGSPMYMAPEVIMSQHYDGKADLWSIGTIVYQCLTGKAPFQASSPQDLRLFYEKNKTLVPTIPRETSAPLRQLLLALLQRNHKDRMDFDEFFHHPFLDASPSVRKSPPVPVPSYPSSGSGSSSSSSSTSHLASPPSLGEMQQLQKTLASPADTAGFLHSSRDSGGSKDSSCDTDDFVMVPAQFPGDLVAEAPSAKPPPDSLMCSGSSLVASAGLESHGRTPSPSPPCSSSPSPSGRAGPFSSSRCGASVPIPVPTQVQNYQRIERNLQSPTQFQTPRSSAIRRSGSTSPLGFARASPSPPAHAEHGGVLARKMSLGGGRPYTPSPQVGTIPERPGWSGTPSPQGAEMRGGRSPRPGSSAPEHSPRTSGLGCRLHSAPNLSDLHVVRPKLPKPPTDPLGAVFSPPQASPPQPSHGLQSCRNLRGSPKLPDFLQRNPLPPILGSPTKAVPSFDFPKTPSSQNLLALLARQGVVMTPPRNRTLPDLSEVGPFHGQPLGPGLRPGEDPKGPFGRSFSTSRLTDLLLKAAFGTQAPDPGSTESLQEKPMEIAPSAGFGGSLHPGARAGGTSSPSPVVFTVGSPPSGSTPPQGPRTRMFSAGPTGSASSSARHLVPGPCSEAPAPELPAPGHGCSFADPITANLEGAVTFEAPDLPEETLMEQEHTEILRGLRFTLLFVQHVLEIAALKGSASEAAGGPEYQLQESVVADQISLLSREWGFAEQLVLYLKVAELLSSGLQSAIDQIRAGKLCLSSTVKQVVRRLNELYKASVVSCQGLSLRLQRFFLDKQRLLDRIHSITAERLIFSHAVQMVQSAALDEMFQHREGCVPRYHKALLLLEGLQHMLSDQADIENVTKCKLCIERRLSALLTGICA

[4] = test system: Tyrosine-protein kinase ABL1 (Homo sapiens), P00519 [Q252H]; assay: Inhibition of ABL1 Q252H mutant at 1 uM
Procedure, shortened: (§1)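 Ambit KINOMEscan screen at a single concentration across a 250–400 kinase panel, recorded as percent inhibition. Selectivity was expressed as S(90), the fraction of kinases inhibited >90%.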

[5] = biological target: T3, Activin receptor type-1B (Homo sapiens) (UniProt P36896); assay: Inhibition of ACVR1B at 1 uM; procedure, shortened: as §1
T3 sequence (whole entry): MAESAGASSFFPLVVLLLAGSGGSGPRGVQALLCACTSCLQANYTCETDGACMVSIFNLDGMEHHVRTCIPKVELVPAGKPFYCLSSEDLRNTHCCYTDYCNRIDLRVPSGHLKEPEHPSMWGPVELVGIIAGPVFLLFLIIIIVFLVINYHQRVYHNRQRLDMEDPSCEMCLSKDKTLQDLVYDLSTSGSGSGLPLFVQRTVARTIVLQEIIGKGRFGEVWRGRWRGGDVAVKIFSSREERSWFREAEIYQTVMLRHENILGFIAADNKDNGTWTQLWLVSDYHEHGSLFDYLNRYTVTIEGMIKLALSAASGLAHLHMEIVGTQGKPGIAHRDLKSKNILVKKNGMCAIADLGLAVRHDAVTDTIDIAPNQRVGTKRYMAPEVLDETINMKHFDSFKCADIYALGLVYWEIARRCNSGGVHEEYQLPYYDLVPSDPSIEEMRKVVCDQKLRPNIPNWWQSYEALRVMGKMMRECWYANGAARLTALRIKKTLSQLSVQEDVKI

[6] = biological target: Tyrosine-protein kinase BTK (Homo sapiens) (UniProt Q06187); assay: Inhibition of BTK at 1 uM; procedure, shortened: as §1
Chain of Tyrosine-protein kinase BTK (Homo sapiens) (Q06187 whole entry): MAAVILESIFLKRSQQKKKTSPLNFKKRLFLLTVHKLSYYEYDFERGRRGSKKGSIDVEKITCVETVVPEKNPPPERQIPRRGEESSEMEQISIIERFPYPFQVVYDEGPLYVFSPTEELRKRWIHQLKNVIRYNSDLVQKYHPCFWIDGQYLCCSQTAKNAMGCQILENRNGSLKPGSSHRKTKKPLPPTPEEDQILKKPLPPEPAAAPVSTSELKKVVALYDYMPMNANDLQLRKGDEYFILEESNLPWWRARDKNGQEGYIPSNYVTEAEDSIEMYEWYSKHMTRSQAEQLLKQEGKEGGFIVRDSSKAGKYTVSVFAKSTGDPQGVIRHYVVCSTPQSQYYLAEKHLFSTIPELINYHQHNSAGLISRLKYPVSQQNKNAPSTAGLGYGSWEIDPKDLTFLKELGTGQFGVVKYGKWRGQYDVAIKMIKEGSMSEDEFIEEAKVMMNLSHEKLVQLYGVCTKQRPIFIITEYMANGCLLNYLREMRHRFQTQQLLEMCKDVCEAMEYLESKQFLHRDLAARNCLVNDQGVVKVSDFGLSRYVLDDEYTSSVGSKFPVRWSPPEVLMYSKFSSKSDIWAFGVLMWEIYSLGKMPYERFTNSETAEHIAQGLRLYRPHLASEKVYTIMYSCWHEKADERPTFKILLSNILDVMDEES

[7] = biological target: T4, Serine/threonine-protein kinase DCLK3 (Homo sapiens) (UniProt Q9C098); assay: Inhibition of DCAMKL3 at 1 uM
T4 sequence (whole entry): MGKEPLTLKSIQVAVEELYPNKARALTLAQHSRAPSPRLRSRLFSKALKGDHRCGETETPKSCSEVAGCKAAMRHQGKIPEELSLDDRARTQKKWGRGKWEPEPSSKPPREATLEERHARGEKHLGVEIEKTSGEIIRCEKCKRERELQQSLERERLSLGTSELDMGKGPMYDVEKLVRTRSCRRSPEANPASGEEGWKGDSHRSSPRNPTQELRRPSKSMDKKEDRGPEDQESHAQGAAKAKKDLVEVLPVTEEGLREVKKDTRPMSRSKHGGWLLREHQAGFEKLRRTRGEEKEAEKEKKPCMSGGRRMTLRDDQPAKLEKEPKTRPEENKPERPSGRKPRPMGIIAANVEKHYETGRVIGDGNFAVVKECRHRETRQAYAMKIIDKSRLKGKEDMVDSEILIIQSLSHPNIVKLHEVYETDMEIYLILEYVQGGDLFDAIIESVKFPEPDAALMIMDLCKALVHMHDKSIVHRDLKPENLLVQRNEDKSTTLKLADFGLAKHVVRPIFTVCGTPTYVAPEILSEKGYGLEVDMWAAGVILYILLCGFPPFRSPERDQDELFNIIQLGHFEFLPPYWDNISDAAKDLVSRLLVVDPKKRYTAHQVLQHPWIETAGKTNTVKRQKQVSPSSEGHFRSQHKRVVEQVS

Chain of Leukocyte tyrosine kinase receptor (Homo sapiens) (P29376 whole entry): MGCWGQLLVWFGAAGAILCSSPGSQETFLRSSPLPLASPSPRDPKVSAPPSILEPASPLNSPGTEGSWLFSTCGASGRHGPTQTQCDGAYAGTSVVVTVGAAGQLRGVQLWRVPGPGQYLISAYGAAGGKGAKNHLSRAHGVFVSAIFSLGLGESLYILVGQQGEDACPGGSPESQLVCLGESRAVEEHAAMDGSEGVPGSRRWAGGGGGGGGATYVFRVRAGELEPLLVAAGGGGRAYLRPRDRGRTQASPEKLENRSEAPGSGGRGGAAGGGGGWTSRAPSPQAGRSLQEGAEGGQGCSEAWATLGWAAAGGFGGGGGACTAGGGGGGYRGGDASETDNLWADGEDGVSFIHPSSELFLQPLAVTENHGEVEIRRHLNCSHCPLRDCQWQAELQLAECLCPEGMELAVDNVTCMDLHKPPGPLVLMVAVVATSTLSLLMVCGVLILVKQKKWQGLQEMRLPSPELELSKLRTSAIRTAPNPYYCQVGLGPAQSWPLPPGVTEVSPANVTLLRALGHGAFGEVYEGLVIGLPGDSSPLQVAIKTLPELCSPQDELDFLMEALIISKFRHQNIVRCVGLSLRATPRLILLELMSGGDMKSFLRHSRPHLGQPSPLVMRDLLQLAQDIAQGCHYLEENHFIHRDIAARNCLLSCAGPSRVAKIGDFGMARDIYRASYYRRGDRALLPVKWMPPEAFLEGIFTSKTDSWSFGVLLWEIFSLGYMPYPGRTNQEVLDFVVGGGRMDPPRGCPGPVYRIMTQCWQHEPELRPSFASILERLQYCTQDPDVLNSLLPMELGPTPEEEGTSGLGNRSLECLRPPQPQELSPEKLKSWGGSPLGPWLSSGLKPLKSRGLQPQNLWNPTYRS

| SMILES | inhibition [1] [%] | inhibition [2] [%] | inhibition [3] [%] | inhibition [4] [%] | inhibition [5] [%] | inhibition [6] [%] | inhibition [7] [%] |
| --- | --- | --- | --- | --- | --- | --- | --- |
| O=C(O)c1ccc(-c2cnc3c(c2)N(Cc2cc(Cl)ccc2C(F)(F)F)CCN3)cc1 | 92.7 | – | – | < 50 | < 50 | < 50 | – |
| O=C(c1ccc(-c2cnc3c(c2)N(Cc2cc(Cl)ccc2C(F)(F)F)CCN3)cc1)N1CCC(N2CCCC2)CC1 | 80.7 | – | – | 63 | < 50 | < 50 | – |
| CC(=O)N1CCN(c2cc(-c3cnc4c(c3)N(Cc3cc(Cl)ccc3C(F)(F)F)CCN4)ccn2)CC1 | 99 | < 50 | < 50 | < 50 | < 50 | < 50 | 92 |
| CN1CCN(c2ccc(-c3cnc4c(c3)N(Cc3c(F)ccc(F)c3Cl)CCN4)cn2)CC1 | 97 | < 50 | < 50 | 72 | < 50 | < 50 | < 50 |
| CN1CCN(c2ccc(-c3cnc4c(c3)N(Cc3cc(Cl)ccc3Cl)CCN4)cn2)CC1 | 97 | < 50 | < 50 | < 50 | < 50 | < 50 | 84 |

Now from value to molecule:

| inhibition [1] [%] | inhibition [2] [%] | inhibition [3] [%] | inhibition [4] [%] | inhibition [5] [%] | inhibition [6] [%] | inhibition [7] [%] | SMILES |
| --- | --- | --- | --- | --- | --- | --- | --- |
| 99 | < 50 | < 50 | < 50 | < 50 | < 50 | 75 | CN1CCN(c2ccc(-c3cnc4c(c3)N(Cc3cc(Cl)ccc3C(F)(F)F)CCN4)cn2)CC1 |
| 95.5 | – | – | < 50 | < 50 | < 50 | – | COC1CCN(C(=O)c2ccc(-c3cnc4c(c3)N(Cc3cc(Cl)ccc3C(F)(F)F)CCN4)cc2)CC1 |
| 100 | < 50 | < 50 | < 50 | < 50 | < 50 | 99 | FC(F)(F)c1ccc(Cl)cc1CN1CCNc2ncc(-c3ccnc(N4CCNCC4)c3)cc21 |
| 96.8 | < 50 | < 50 | < 50 | < 50 | < 50 | 89 | CN1CCN(c2ccc(-c3cnc4c(c3)N(Cc3cc(F)ccc3F)CCN4)cn2)CC1 |
| 89.3 | – | – | < 50 | < 50 | < 50 | – | O=C(c1ccc(-c2cnc3c(c2)N(Cc2cc(Cl)ccc2C(F)(F)F)CCN3)cc1)N1CCCCC1 |
